The source of these data is ChEMBL document CHEMBL1156019, “Synthesis and small-animal positron emission tomography evaluation of [11C]-elacridar as a radiotracer to assess the distribution of P-glycoprotein at the blood-brain barrier” (J Med Chem, 2009).

Series [1] concerns Brain. Briefly: Biodistribution of rat brain at 20 MBq, iv after 30 mins post-injection in presence of cyclosporine A treated before compound infusion relative to basal level. It is filed as ADME, organism-based. Particulars: in vivo, 0.5 h.
The nature of series [2]: Inhibition of P-gp-mediated [3H]daunorubicin transport in Wistar rat hepatocytes by scintillation counting. Particulars: hepatocyte. Type of series: cell-based.
For series [3], the system named is Brain. Briefly: Biodistribution in naive rat brain assessed per gram of tissue at 118 +/- 40 MBq, iv after 130 mins by positron emission tomography. The following applies: in vivo. It is filed as ADME, organism-based. The method in brief:
(§1)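 Naïve rats under 1.5-2% isoflurane with femoral artery and vein catheters; [11C]-tracer 118±40 MBq i.v. bolus over ~30 s; dynamic microPET. Scan 1: unlabeled compound 5 mg/kg i.v. at 60 min, then 90 min more acquisition; scan 2 given 2 h after unlabeled dose. Whole-brain TACs as %ID/g; arterial blood sampled serially and gamma counted. n=3, mean ± SD.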

A further series concerns Caco-2. Briefly: Ratio of permeability from basolateral to apical side over apical to basolateral side in human Caco-2 cells. In general terms: Passage across Caco-2 layers is used to estimate intestinal permeability.
Series [4] concerns Brain. Kind of series: Ratio of drug level in naive rat brain at 118 +/- 40 MBq, iv administered 2 hrs after unlabeled elacridar infusion to drug level in naive rat brain at 118 +/- 40 MBq, iv administered before unlabeled elacridar infusion. It is filed as ADME, organism-based. Particulars: in vivo. The method in brief:
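Naive rats under isoflurane with femoral artery and vein catheters; n=3. Scan 1: [11C]-1 118±40 MBq i.v. bolus over about 30 s, then dynamic PET. At 60 min, unlabeled 1 (5 mg/kg) i.v. over about 20 s, then 90 min more imaging. Scan 2 run 2 h after unlabeled dose. Whole-brain %ID/g at 18 min compared as scan 2/scan 1; two-tailed paired t-test.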

The test system of series [5] is Brain. Kind of series: Biodistribution in naive rat brain assessed per gram of tissue at 118 +/- 40 MBq, iv administered 2 hrs after unlabeled elacridar infusion measured after 18 mins by positron emission tomography. It is filed as ADME, organism-based. Particulars: in vivo, 0.3 h. The method in brief: as §1
The species named for the next series is Rattus norvegicus. The following applies: Sprague-Dawley, 10 M.
The test system of series [6] is Blood. Kind of series: Biodistribution in wild type mouse blood assessed per gram of tissue at 42 +/- 6 MBq, iv after 20 mins by gamma counting. The following applies: in vivo.
Series [7] relates to Brain. Kind of series: Biodistribution in Bcrp1 knockout mouse brain assessed per gram of tissue, iv after 18 mins. Particulars: in vivo, 0.3 h.
For series [8], the system named is Brain. Briefly: Ratio of drug level in Bcrp1 knockout mouse brain to wild type mouse brain. It is filed as ADME, tissue-based. The following applies: in vivo. The method in brief:
(§2)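 Wild-type FVB, Mdr1a/b(-/-) and Bcrp1(-/-) female mice (25-30 g), isoflurane-anesthetized and kept warm. [11C]-1 42±6 MBq i.v. bolus via tail vein, with a 60-min dynamic microPET scan started at injection. Whole-brain %ID/g read from time-activity curves at 18 min; knockout/wild-type ratios taken at 18 min; n=3; two-tailed unpaired t-test.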

Series [9] concerns Brain. Briefly: Biodistribution in naive rat brain assessed per gram of tissue at 118 +/- 40 MBq, iv after 0.6 mins by positron emission tomography. Type of series: ADME, organism-based. The following applies: in vivo, 0.01 h. The method in brief: as §1
Series [10] is described as follows: Ratio of drug level in wild type mouse brain to naive rat brain. It is filed as ADME, tissue-based. The following applies: in vivo. The method in brief:
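Whole-brain %ID/g at 18 min after i.v. [11C]-1, from dynamic PET. Wild-type female FVB mice received 42±6 MBq via tail vein. Naive rats (baseline scan, before any unlabeled compound) received 118±40 MBq via femoral vein catheter. Both groups under isoflurane; n=3 each.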

The subject of series [11] is Blood. Briefly: Biodistribution in Mdr1a/b knockout mouse blood assessed per gram of tissue at 42 +/- 6 MBq, iv after 20 mins by gamma counting. The following applies: in vivo.
For series [12], the system named is Blood. Briefly: Biodistribution in Bcrp1 knockout mouse blood assessed per gram of tissue at 42 +/- 6 MBq, iv after 20 mins by gamma counting. Particulars: in vivo.
Series [13] deals with Brain. Briefly: Biodistribution in wild type mouse brain assessed per gram of tissue, iv after 18 mins. Particulars: in vivo, 0.3 h.
The test system of series [14] is Blood. Kind of series: Biodistribution in naive rat blood assessed per gram of tissue at 118 +/- 40 MBq, iv after 20 mins by gamma counting. Type of series: ADME, organism-based. The following applies: in vivo. The method in brief: as §1
For series [15], the system named is Brain. Kind of series: Biodistribution in naive rat brain assessed per gram of tissue at 118 +/- 40 MBq, iv after 18 mins by positron emission tomography. Type of series: ADME, organism-based. Particulars: in vivo, 0.3 h. The method in brief: as §1
Series [16] has as its system Brain. Kind of series: Biodistribution in Mdr1a/b knockout mouse brain assessed per gram of tissue, iv after 18 mins. The following applies: in vivo, 0.3 h.
Series [17] concerns Brain. Briefly: Ratio of drug level in Mdr1a/b knockout mouse brain to wild type mouse brain. It is filed as ADME, tissue-based. Particulars: in vivo. The method in brief:
as §2

As to `[11CH3]OC(=O)c1cnc2n1CCc1ccccc1C2=C1CCN(CCc2ccc(OCc3ccc4ccccc4n3)cc2)CC1`, in the series on Brain [1], the “fold change (FC)” value is 6.

In [2], `COc1cc2c(cc1OC)CN(CCc1ccc(NC(=O)c3cccc4c(=O)c5cccc(OC)c5[nH]c34)cc1)CC2` displayed an inhibitory constant (Ki) of 0.035 µM. The Drug uptake in the series on Brain [3] is 0.28 %ID; with Brain [5], 0.4 %ID. In addition, the values for the Ratio in the series on Caco-2 and in the series on Brain [4] were less than 2 and 5.4, respectively. For the same compound, the inhibition in the series listed under Rattus norvegicus worked out at 63%.

In the case of `COc1cc2c(cc1OC)CN(CCc1ccc(NC(=O)c3cccc4c(=O)c5cccc(O[11CH3])c5[nH]c34)cc1)CC2`, the Drug uptake in the series on Blood [6] came out at 0.97 %ID; with Brain [7] it was 0.9 %ID; in the series with Brain [9], 0.23 %ID; with Blood [11], 0.64 %ID; with Blood [12], 0.89 %ID; in the series with Brain [13] it was 0.72 %ID. Also, the figures for the Drug uptake in the series with Blood [14], in the series with Brain [15] and in the series on Brain [16] were 0.02 %ID, 0.07 %ID and 1.8 %ID, respectively. Besides, the Ratio with Brain [8] was determined as 1.3; in [10] it was 10; with Brain [17], 2.5.

The term Ki denotes a dissociation constant, usually derived from enzyme kinetics or from competition with a known ligand. Higher therefore signals weaker binding. As a reminder, the inhibition is how much of the control response was suppressed. Read a low inhibition as little suppression.
